Measured values as given in publication PMC6977399 (Clinical Pharmacology and Therapeutics, 2019).

What was measured:
Type in all cases: in vitro ADME
CYP2B6 = target: T1, CYP2B6 (Homo sapiens, UniProt P20813); assay: CYP inhibition in human liver microsomes; details: up to 50 μM
T1 sequence (P20813 1-491): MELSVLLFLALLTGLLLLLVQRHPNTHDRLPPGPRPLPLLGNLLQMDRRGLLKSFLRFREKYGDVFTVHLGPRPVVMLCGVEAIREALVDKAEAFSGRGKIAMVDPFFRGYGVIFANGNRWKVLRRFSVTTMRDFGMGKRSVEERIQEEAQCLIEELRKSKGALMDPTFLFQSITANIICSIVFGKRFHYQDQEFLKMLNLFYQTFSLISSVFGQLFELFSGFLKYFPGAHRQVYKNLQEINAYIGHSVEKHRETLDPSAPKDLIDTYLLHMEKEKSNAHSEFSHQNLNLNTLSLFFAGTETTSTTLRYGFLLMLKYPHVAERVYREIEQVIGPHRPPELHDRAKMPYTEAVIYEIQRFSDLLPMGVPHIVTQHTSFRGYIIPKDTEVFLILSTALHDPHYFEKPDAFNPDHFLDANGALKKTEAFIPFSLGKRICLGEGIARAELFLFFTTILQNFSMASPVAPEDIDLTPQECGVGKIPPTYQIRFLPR
In short: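 Reversible inhibition: test compound pre-incubated 10 min at 37°C with pooled human liver microsomes plus an isoform-selective probe substrate. Reaction started with NADPH (1.3 mM), then quenched with 3% formic acid in acetonitrile containing internal standard. CYP-specific metabolite formation measured by LC-MS/MS. Activity expressed as % control = (peak area ratio with compound / without compound) × 100.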

OATP1B3 = target: T2, OATP1B3 (Homo sapiens, UniProt Q9NPD5); assay: Inhibition of OATP1B3-mediated CCK-8 uptake in HEK293 cells
T2 sequence (Q9NPD5 1-702): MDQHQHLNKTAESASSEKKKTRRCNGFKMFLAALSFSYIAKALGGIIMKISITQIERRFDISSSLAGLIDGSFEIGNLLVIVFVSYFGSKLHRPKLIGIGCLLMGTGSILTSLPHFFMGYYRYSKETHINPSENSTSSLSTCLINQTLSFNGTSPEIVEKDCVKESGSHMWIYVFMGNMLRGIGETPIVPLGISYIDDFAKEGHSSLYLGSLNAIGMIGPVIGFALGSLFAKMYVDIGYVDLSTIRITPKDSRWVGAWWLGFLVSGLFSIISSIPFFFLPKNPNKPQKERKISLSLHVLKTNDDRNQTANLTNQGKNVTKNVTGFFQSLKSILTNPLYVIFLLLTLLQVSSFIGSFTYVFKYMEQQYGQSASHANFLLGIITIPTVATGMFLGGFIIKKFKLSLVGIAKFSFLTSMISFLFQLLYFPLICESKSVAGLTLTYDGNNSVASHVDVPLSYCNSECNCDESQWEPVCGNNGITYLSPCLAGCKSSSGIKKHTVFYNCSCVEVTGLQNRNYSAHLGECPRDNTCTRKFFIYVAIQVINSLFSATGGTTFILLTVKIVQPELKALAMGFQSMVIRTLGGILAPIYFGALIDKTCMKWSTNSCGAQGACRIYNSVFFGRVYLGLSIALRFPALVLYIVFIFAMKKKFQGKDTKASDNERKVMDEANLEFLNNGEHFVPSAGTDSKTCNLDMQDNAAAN

human OAT3 = target: T3, human OAT3 (Homo sapiens, UniProt Q8TCC7); assay: Inhibition of OAT3-mediated estrone-3-sulfate uptake in HEK293 cells
T3 sequence (Q8TCC7 1-542): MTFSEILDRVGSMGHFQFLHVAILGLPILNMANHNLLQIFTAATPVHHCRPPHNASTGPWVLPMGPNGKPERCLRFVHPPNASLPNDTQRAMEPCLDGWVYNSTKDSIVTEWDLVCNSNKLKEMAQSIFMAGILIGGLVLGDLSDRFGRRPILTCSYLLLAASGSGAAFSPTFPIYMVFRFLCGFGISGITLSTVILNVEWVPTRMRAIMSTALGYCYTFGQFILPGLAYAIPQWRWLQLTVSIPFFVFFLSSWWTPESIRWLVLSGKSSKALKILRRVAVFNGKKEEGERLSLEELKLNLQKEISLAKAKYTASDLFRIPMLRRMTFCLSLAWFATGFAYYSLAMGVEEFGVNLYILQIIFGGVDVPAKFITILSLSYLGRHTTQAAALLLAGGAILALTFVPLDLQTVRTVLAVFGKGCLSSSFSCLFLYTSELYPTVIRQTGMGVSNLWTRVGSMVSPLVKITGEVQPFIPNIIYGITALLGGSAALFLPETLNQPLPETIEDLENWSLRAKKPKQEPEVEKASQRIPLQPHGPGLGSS
In short: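 HEK293 cells stably expressing human OAT3, with mock-transfected HEK293 as control cells. Uptake was run at 37°C in HK buffer (pH 7.4) with 1 μM ³H-estrone-3-sulfate plus test compound or DMSO vehicle. Cells were washed twice, lysed in 0.1 M NaOH, and counted by liquid scintillation. Transporter-specific uptake was taken as uptake in transfected cells minus uptake in control cells.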

## C[C@H]1CN(C2COC2)CCN1c1ccc(Nc2cc(-c3ccnc(N4CCn5c(cc6c5CC(C)(C)C6)C4=O)c3CO)cn(C)c2=O)nc1 [fenebrutinib]
CYP2B6
  reversible or time-dependent inhibition of CYP2B6: No reversible or time‐dependent inhibition
OATP1B3
  IC50: 7.15 µM
OATP1B3; human, HEK293 cells stably expressing human OATP1B3, pH 7.4, probe CCK-8 (0.1 μM)
  inhibition at 30 μM: 86.7%
Human OAT3; at clinically relevant concentrations
  inhibition of OAT3 uptake transporter: no evidence of inhibition
Human OAT3; up to 30 μM, the highest concentration tested, HEK293 cells
  influence on OAT3-mediated accumulation of estrone-3-sulfate: did not influence
